Here are results for one compound from ChEMBL document CHEMBL4196108, “5-Aroylindoles Act as Selective Histone Deacetylase 6 Inhibitors Ameliorating Alzheimer's Disease Phenotypes” (J Med Chem, 2018).

Each structure is given as a SMILES string. The source made the active and inactive calls. The rule behind the calls is not given here.

The test system of data set [1] is Mus musculus. In words: In vivo inhibition of HDAC6 in 3xTg-AD transgenic mouse brain hippocampal CA1 region assessed as downregulation of Tau phosphorylation at Ser396 residue at 50 mg/kg, po administered daily for 3 months by Western blot analysis.
For data set [2], the target named is T1, Protein deacetylase HDAC6 (Homo sapiens) (UniProt Q9UBN7).
T1 sequence (whole entry): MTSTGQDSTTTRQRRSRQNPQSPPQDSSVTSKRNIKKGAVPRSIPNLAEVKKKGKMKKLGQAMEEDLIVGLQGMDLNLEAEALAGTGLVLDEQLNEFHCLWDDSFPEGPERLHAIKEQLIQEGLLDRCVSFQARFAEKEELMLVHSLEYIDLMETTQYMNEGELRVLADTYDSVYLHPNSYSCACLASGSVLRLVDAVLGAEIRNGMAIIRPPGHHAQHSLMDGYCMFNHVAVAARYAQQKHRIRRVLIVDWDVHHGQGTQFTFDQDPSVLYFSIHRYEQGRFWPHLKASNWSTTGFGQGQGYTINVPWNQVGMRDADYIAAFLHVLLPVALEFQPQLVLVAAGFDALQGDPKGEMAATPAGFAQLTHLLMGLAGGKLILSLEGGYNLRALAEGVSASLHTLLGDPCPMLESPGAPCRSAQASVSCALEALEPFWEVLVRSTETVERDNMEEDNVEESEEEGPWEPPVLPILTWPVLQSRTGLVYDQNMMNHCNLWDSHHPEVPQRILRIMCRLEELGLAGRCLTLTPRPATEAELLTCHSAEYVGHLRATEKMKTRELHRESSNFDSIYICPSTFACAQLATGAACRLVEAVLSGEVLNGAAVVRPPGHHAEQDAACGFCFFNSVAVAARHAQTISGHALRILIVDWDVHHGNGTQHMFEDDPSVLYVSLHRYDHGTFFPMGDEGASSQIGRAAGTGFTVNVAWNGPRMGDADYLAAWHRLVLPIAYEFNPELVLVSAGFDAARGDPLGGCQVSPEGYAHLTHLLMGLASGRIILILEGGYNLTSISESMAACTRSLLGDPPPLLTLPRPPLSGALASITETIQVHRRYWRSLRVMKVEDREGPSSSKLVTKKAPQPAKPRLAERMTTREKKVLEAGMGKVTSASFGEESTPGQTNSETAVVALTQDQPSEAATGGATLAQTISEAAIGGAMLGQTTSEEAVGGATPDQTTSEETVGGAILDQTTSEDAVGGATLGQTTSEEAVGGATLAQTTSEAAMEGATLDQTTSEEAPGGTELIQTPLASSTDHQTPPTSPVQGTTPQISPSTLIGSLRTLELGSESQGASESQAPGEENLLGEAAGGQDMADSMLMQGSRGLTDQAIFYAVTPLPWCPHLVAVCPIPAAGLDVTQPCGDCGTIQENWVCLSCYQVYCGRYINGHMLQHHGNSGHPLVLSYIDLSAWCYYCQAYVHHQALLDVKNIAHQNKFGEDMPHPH
In words: Inhibition of HDAC6 in human SH-SY5Y cells transfected with pCAX FLAG APP and pRK5-EGFP-Tau P301L plasmids assessed as increase in coimmunoprecipitation of ubiquitin with phosphorylated tau at Ser396 residue at 1 uM after 24 hrs. It is filed as cell-based. In outline:
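In APP695/Tau P301L-cotransfected SH-SY5Y cells treated 24 h at 1 µM, lysates (30 µg) were immunoprecipitated with anti-ubiquitin antibody and protein A/G beads overnight at 4 °C, then immunoblotted for phospho-tau Ser396 after 8% SDS-PAGE.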

The nature of data set [3]: Ratio of drug level in brain to plasma in Sprague-Dawley rat at 50 mg/kg, po after 1 hr. The format is ADME, organism-based. Conditions: read-out: BPR.
Data set [4] concerns Mus musculus. In words: In vivo inhibition of HDAC6 in scopolamine-treated 3xTg-AD transgenic mouse brain hippocampal CA1 region assessed as increase in acetyl-alpha-tubulin level at 50 mg/kg, po administered daily for 3 months by immunohistochemical analysis. It is filed as functional, organism-based. In short, it runs like this:
(§1)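 Female 3xTg-AD mice, standard diet to 6 months of age, then 50 mg/kg orally once daily for three months; memantine 30 mg/kg in water as comparator. Brains removed and hippocampal CA1 sections immunostained for acetyl-α-tubulin and phospho-tau Ser396 and Ser404. Mean ± STD; one-way ANOVA.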

Data set [5] concerns the target T1, Protein deacetylase HDAC6 (Homo sapiens). In words: Inhibition of HDAC6 in human SH-SY5Y cells assessed as increase in acetylation of alpha-tubulin at 0.1 to 1 uM after 24 hrs by Western blot analysis. The format is cell-based. In short, it runs like this:
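SH-SY5Y cells in MEM with 10% FBS at 37 °C, 5% CO2, treated 24 h at 0.1–1 µM. Lysates in HEPES/Triton buffer; 20 µg protein run on SDS-PAGE and immunoblotted for acetyl-α-tubulin, α-tubulin, acetyl-histone H3 and histone H3 with ECL detection.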
(In western blotting, separated proteins are transferred to a membrane and probed.)

The test system of data set [6] is Mus musculus. In words: In vivo inhibition of HDAC6 in 3xTg-AD transgenic mouse brain hippocampal CA1 region assessed as downregulation of scopolamine-mediated increase in Tau phosphorylation at Ser404 residue at 50 mg/kg, po administered daily for 3 months by immunohistochemical analysis. It is filed as functional, organism-based. In short, it runs like this:
as §1

As for `COc1ccc(C(=O)c2ccc3c(ccn3Cc3ccc(C(=O)NO)cc3)c2)cc1`, the inhibition result in data set [1], in data set [2], in data set [4], in data set [5] and in data set [6] was “Active” in each case. Besides, the Kp at 1 h in data set [3] is 1.19.
